Test results taken from ChEMBL document CHEMBL4732237, “Discovery of 4-alkoxy-2-aryl-6,7-dimethoxyquinolines as a new class of topoisomerase I inhibitors endowed with potent in vitro anticancer activity” (2021).

Columns and labels:
Format in all cases: functional
Conditions in all cases: read-out: GI
HL-60(TB) = assay: Growth inhibition of human HL-60(TB) cells at 10 uM incubated for 48 hrs by sulforhodamine B assay relative to control
How it was run: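 NCI-60 one-dose screen: same culture, 48 h drug exposure and SRB read-out. Reported as percent growth relative to no-drug control and to time-zero cell number; 0–100 means growth inhibition, below 0 means lethality.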

MOLT-4 = assay: Growth inhibition of human MOLT-4 cells at 10 uM incubated for 48 hrs by sulforhodamine B assay relative to control
How it was run: (§1)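 NCI one-dose screen. Cells grown in RPMI 1640 with 5% FBS and 2 mM L-glutamine, plated and incubated 24 h at 37 °C, 5% CO2. DMSO-dissolved drug added, then 48 h further incubation. Adherent cells fixed with cold TCA, suspension cells fixed after settling. Stained with 0.4% SRB, absorbance read at 515 nm. Reported as percent growth relative to no-drug control and time-zero cell number.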

SR = assay: Growth inhibition of human SR cells at 10 uM incubated for 48 hrs by sulforhodamine B assay relative to control; how it was run: as §1
HOP-62 = assay: Growth inhibition of human HOP-62 cells at 10 uM incubated for 48 hrs by sulforhodamine B assay relative to control
How it was run: (§2)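 NCI-60 single-dose screen. Cells were grown in RPMI 1640 with 5% FBS and 2 mM L-glutamine and plated 24 h before drug addition. Compound was added at one concentration in DMSO-derived medium and incubated for 48 h at 37 °C in 5% CO2. Read-out was SRB protein stain at 515 nm. Result is percent growth versus the no-drug control and the time-zero cell count; values below 0 indicate lethality.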

HOP-92 = assay: Growth inhibition of human HOP-92 cells at 10 uM incubated for 48 hrs by sulforhodamine B assay relative to control; how it was run: as §2
NCI-H23 = assay: Growth inhibition of human NCI-H23 cells at 10 uM incubated for 48 hrs by sulforhodamine B assay relative to control; how it was run: as §1
NCI-H322M = assay: Growth inhibition of human NCI-H322M cells at 10 uM incubated for 48 hrs by sulforhodamine B assay relative to control; how it was run: as §1
NCI-H460 = assay: Growth inhibition of human NCI-H460 cells at 10 uM incubated for 48 hrs by sulforhodamine B assay relative to control; how it was run: as §1
COLO 205 = assay: Growth inhibition of human COLO 205 cells at 10 uM incubated for 48 hrs by sulforhodamine B assay relative to control; how it was run: as §2
KM12 = assay: Growth inhibition of human KM12 cells at 10 uM incubated for 48 hrs by sulforhodamine B assay relative to control; how it was run: as §2
SW-620 = assay: Growth inhibition of human SW-620 cells at 10 uM incubated for 48 hrs by sulforhodamine B assay relative to control
How it was run: (§3)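 NCI one-dose screen across a 59-line panel. Cells were grown in RPMI 1640 with 5% FBS and 2 mM L-glutamine, plated and pre-incubated 24 h, then exposed to drug for 48 h at 37 °C, 5% CO2. Adherent cells were fixed with cold TCA (10% final), stained with 0.4% SRB in 1% acetic acid and read at 515 nm. Result is percent growth relative to no-drug control and time-zero cell count.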

SF-295 = assay: Growth inhibition of human SF-295 cells at 10 uM incubated for 48 hrs by sulforhodamine B assay relative to control; how it was run: as §1
SNB-19 = assay: Growth inhibition of human SNB-19 cells at 10 uM incubated for 48 hrs by sulforhodamine B assay relative to control; how it was run: as §1
U-251 = assay: Growth inhibition of human U-251 cells at 10 uM incubated for 48 hrs by sulforhodamine B assay relative to control; how it was run: as §3
LOX IMVI = assay: Growth inhibition of human LOX IMVI cells at 10 uM incubated for 48 hrs by sulforhodamine B assay relative to control; how it was run: as §2
M14 = assay: Growth inhibition of human M14 cells at 10 uM incubated for 48 hrs by sulforhodamine B assay relative to control; how it was run: as §2
MDA-MB-435 = assay: Growth inhibition of human MDA-MB-435 cells at 10 uM incubated for 48 hrs by sulforhodamine B assay relative to control; how it was run: as §2
SK-MEL-2 = assay: Growth inhibition of human SK-MEL-2 cells at 10 uM incubated for 48 hrs by sulforhodamine B assay relative to control; how it was run: as §1
SK-MEL-28 = assay: Growth inhibition of human SK-MEL-28 cells at 10 uM incubated for 48 hrs by sulforhodamine B assay relative to control; how it was run: as §1
UACC-257 = assay: Growth inhibition of human UACC-257 cells at 10 uM incubated for 48 hrs by sulforhodamine B assay relative to control; how it was run: as §3
UACC-62 = assay: Growth inhibition of human UACC-62 cells at 10 uM incubated for 48 hrs by sulforhodamine B assay relative to control; how it was run: as §3
IGROV-1 = assay: Growth inhibition of human IGROV-1 cells at 10 uM incubated for 48 hrs by sulforhodamine B assay relative to control; how it was run: as §2
OVCAR-3 = assay: Growth inhibition of human OVCAR-3 cells at 10 uM incubated for 48 hrs by sulforhodamine B assay relative to control; how it was run: as §1
OVCAR-4 = assay: Growth inhibition of human OVCAR-4 cells at 10 uM incubated for 48 hrs by sulforhodamine B assay relative to control; how it was run: as §1
NCI/ADR-RES = assay: Growth inhibition of human NCI/ADR-RES cells at 10 uM incubated for 48 hrs by sulforhodamine B assay relative to control; how it was run: as §1
SK-OV-3 = assay: Growth inhibition of human SK-OV-3 cells at 10 uM incubated for 48 hrs by sulforhodamine B assay relative to control; how it was run: as §1
RXF 393 = assay: Growth inhibition of human RXF 393 cells at 10 uM incubated for 48 hrs by sulforhodamine B assay relative to control; how it was run: as §1
SN12C = assay: Growth inhibition of human SN12C cells at 10 uM incubated for 48 hrs by sulforhodamine B assay relative to control; how it was run: as §1
TK-10 = assay: Growth inhibition of human TK-10 cells at 10 uM incubated for 48 hrs by sulforhodamine B assay relative to control; how it was run: as §3
PC-3 = assay: Growth inhibition of human PC-3 cells at 10 uM incubated for 48 hrs by sulforhodamine B assay relative to control; how it was run: as §1
MCF7 = assay: Growth inhibition of human MCF7 cells at 10 uM incubated for 48 hrs by sulforhodamine B assay relative to control; how it was run: as §2
MDA-MB-231 = assay: Growth inhibition of human MDA-MB-231 cells at 10 uM incubated for 48 hrs by sulforhodamine B assay relative to control; how it was run: as §2
Hs-578T = assay: Growth inhibition of human HS-578T cells at 10 uM incubated for 48 hrs by sulforhodamine B assay relative to control; how it was run: as §2
BT-549 = assay: Growth inhibition of human BT-549 cells at 10 uM incubated for 48 hrs by sulforhodamine B assay relative to control; how it was run: as §2
T47D = assay: Growth inhibition of human T47D cells at 10 uM incubated for 48 hrs by sulforhodamine B assay relative to control; how it was run: as §3
MDA-MB-468 = assay: Growth inhibition of human MDA-MB-468 cells at 10 uM incubated for 48 hrs by sulforhodamine B assay relative to control; how it was run: as §2

| Structure (SMILES) | inhibition of growth at 10 µM (HL-60(TB)) | inhibition of growth at 10 µM (MOLT-4) | inhibition of growth at 10 µM (SR) | inhibition of growth at 10 µM (HOP-62) | inhibition of growth at 10 µM (HOP-92) | inhibition of growth at 10 µM (NCI-H23) | inhibition of growth at 10 µM (NCI-H322M) | inhibition of growth at 10 µM (NCI-H460) | inhibition of growth at 10 µM (COLO 205) | inhibition of growth at 10 µM (KM12) | inhibition of growth at 10 µM (SW-620) | inhibition of growth at 10 µM (SF-295) | inhibition of growth at 10 µM (SNB-19) | inhibition of growth at 10 µM (U-251) | inhibition of growth at 10 µM (LOX IMVI) | inhibition of growth at 10 µM (M14) | inhibition of growth at 10 µM (MDA-MB-435) | inhibition of growth at 10 µM (SK-MEL-2) | inhibition of growth at 10 µM (SK-MEL-28) | inhibition of growth at 10 µM (UACC-257) | further results |
| --- | --- | --- | --- | --- | --- | --- | --- | --- | --- | --- | --- | --- | --- | --- | --- | --- | --- | --- | --- | --- | --- |
| COc1cc2nc(-c3ccc(Cl)cc3)cc(OCCN3CCOCC3)c2cc1OC | 3% | 3% | 3% | 3% | 3% | 3% | 3% | 3% | 3% | 3% | 3% | 3% | 3% | 3% | 3% | 3% | 3% | 3% | 3% | 3% | inhibition of growth at 10 µM (UACC-62): 3%; inhibition of growth at 10 µM (IGROV-1): 3%; inhibition of growth at 10 µM (OVCAR-3): 3%; inhibition of growth at 10 µM (OVCAR-4): 3%; inhibition of growth at 10 µM (NCI/ADR-RES): 3%; inhibition of growth at 10 µM (SK-OV-3): 3%; inhibition of growth at 10 µM (RXF 393): 3%; inhibition of growth at 10 µM (SN12C): 3%; inhibition of growth at 10 µM (TK-10): 3%; inhibition of growth at 10 µM (PC-3): 3%; inhibition of growth at 10 µM (MCF7): 3%; inhibition of growth at 10 µM (MDA-MB-231): 3%; inhibition of growth at 10 µM (Hs-578T): 3%; inhibition of growth at 10 µM (BT-549): 3%; inhibition of growth at 10 µM (T47D): 3%; inhibition of growth at 10 µM (MDA-MB-468): 3% |
| COc1cc2nc(-c3ccc(Cl)cc3)cc(OCCCN3CCCC3)c2cc1OC | 62% | 62% | 62% | 62% | 62% | 62% | 62% | 62% | 62% | 62% | 62% | 62% | 62% | 62% | 62% | 62% | 62% | 62% | 62% | 62% | inhibition of growth at 10 µM (UACC-62): 62%; inhibition of growth at 10 µM (IGROV-1): 62%; inhibition of growth at 10 µM (OVCAR-3): 62%; inhibition of growth at 10 µM (OVCAR-4): 62%; inhibition of growth at 10 µM (NCI/ADR-RES): 62%; inhibition of growth at 10 µM (SK-OV-3): 62%; inhibition of growth at 10 µM (RXF 393): 62%; inhibition of growth at 10 µM (SN12C): 62%; inhibition of growth at 10 µM (TK-10): 62%; inhibition of growth at 10 µM (PC-3): 62%; inhibition of growth at 10 µM (MCF7): 62%; inhibition of growth at 10 µM (MDA-MB-231): 62%; inhibition of growth at 10 µM (Hs-578T): 62%; inhibition of growth at 10 µM (BT-549): 62%; inhibition of growth at 10 µM (T47D): 62%; inhibition of growth at 10 µM (MDA-MB-468): 62% |
